Source: ChEMBL document CHEMBL1759999, “Exploration of (S)-3-aminopyrrolidine as a potentially interesting scaffold for discovery of novel Abl and PI3K dual inhibitors” (Eur J Med Chem, 2011)
Calls of active or inactive are those of the source. The rule behind the calls is not given here.

What was measured:
K562 [1] = assay: Cytotoxicity against human K562 cells after 48 hrs by MTT assay; format: functional, cell-based; conditions: K562, 48 h
How it was run: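 K562 cells grown in DMEM with 10% FBS plus penicillin and streptomycin, humidified air, 37 °C, 5% CO2. Cells seeded in 96-well plates and exposed to compounds at varying concentrations for 48 h. Viability read by MTT. IC50 derived from inhibition rates at each concentration. Values are means of three experiments.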

[2] = molecular target: Tyrosine-protein kinase ABL2 (Homo sapiens) (UniProt P42684); assay: Inhibition of Abl2 at 20 uM after 1 hr by luminescence assay
How it was run: (§1)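 Kinase incubated with substrate, test compound and ATP in a final buffer of 25 mM HEPES. Controls were staurosporine for Abl and PI103 for PI3K.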

[3] = molecular target: Phosphatidylinositol 4,5-bisphosphate 3-kinase catalytic subunit alpha isoform (Homo sapiens) (UniProt P42336); assay: Inhibition of PI3Kalpha at 20 uM after 1 hr by luminescence assay; how it was run: as §1
K562 [4] = assay: Induction of apoptosis in human K562 cells at 5 uM after 24 hrs by annexin V-FITC/propidium iodide staining by flow cytometry; format: functional, cell-based
How it was run: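 K562 cells were treated for 24 h, then untreated and treated cells were collected by centrifugation and washed twice with ice-cold PBS. Phosphatidylserine surface exposure was measured by Annexin V-FITC binding, with PI staining for membrane integrity. Read-out was flow cytometry.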

Sequence of Phosphatidylinositol 4,5-bisphosphate 3-kinase catalytic subunit alpha isoform (Homo sapiens) (P42336 whole entry, canonical isoform): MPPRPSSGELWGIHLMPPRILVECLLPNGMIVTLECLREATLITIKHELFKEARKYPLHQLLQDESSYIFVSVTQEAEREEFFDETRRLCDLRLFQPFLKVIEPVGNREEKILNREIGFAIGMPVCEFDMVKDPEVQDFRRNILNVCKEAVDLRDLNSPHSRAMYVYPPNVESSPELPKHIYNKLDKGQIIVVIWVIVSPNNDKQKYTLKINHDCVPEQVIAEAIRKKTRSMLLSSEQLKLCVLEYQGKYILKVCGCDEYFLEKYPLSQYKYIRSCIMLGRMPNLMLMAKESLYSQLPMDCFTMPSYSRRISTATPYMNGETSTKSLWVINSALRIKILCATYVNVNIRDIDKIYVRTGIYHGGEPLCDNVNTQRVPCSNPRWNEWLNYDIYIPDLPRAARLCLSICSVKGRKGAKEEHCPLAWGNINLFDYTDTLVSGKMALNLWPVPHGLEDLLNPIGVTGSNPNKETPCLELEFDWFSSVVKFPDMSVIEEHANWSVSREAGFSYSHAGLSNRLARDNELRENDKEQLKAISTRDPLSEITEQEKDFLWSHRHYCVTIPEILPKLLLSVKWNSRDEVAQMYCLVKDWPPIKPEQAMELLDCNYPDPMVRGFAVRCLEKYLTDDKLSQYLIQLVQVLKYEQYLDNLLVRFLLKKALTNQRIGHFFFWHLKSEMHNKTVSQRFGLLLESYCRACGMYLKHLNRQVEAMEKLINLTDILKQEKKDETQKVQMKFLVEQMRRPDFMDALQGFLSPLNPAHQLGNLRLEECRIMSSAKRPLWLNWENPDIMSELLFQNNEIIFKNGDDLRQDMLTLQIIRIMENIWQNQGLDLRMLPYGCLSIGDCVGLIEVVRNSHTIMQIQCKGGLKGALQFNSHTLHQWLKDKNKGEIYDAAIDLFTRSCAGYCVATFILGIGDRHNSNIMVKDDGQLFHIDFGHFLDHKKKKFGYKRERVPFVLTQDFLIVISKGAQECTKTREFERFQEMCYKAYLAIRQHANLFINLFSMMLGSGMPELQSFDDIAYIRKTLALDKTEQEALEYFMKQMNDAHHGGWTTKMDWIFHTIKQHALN
Sequence of Tyrosine-protein kinase ABL2 (Homo sapiens) (P42684 whole entry): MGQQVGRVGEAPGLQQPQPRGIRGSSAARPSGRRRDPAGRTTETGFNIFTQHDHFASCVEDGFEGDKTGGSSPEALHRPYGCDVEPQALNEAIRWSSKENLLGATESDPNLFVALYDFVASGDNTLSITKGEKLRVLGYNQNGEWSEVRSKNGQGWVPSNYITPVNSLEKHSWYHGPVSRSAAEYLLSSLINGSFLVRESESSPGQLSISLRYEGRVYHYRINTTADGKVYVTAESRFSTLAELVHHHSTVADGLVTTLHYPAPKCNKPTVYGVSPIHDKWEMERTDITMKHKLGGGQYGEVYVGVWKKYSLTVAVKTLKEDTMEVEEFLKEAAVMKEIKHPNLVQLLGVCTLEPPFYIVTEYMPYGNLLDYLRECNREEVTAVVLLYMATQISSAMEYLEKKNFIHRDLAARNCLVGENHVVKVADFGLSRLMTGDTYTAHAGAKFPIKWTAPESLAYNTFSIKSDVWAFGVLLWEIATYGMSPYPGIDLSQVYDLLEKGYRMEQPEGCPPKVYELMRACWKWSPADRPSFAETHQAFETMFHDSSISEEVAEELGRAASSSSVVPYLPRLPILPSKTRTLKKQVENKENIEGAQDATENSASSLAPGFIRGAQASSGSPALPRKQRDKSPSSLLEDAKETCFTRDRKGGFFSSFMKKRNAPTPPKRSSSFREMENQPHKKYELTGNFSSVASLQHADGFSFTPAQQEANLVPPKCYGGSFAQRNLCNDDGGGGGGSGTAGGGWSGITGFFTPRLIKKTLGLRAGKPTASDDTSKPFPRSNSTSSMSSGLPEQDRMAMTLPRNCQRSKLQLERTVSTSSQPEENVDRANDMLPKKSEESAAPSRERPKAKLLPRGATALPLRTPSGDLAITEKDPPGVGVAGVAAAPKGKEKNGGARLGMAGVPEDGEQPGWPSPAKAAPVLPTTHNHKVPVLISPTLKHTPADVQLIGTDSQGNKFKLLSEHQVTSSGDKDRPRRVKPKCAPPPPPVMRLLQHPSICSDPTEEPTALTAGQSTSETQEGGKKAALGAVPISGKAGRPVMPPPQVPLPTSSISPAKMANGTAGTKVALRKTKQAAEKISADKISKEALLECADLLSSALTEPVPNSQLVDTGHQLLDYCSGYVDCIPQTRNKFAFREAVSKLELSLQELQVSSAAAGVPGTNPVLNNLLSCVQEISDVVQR

inhibition [2]	inhibition [3]	Structure (SMILES)	IC50 (K562 [1])	Activity (K562 [4])
–	–	Cc1cccc(CN2CCN(C(=O)CN[C@H]3CCN(S(=O)(=O)Cc4ccccc4)C3)CC2)c1	11.3 µM	–
–	–	O=C(CN[C@H]1CCN(S(=O)(=O)Cc2ccccc2)C1)N1CCN(Cc2c(F)cccc2Cl)CC1	65.8 µM	–
–	–	COc1cccc(CN2CCN(C(=O)CN[C@H]3CCN(S(=O)(=O)Cc4ccccc4)C3)CC2)c1	60.8 µM	–
–	–	COc1ccc(CN2CCN(C(=O)CN[C@H]3CCN(S(=O)(=O)Cc4ccccc4)C3)CC2)cc1	50.9 µM	–
–	–	Cc1ccc(NC(=O)c2ccc(CN3CCN(C)CC3)cc2)cc1Nc1nccc(-c2cccnc2)n1 [IMATINIB]	0.58 µM	–
–	–	O=C(CN[C@H]1CCN(S(=O)(=O)Cc2ccccc2)C1)N1CCN(Cc2cccc(Cl)c2)CC1	8.6 µM	–
–	–	Cc1ccccc1CN1CCN(C(=O)CN[C@H]2CCN(S(=O)(=O)Cc3ccccc3)C2)CC1	10.2 µM	–
–	–	COc1cc(CN2CCN(C(=O)CN[C@H]3CCN(S(=O)(=O)Cc4ccccc4)C3)CC2)cc(OC)c1OC	93 µM	–
4.92%	16.4%	O=C(CN[C@H]1CCN(S(=O)(=O)Cc2ccccc2)C1)N1CCN(Cc2ccc(Cl)cc2Cl)CC1	4.3 µM	inactive
–	–	O=C(CN[C@H]1CCN(S(=O)(=O)Cc2ccccc2)C1)N1CCN(Cc2cccc(F)c2)CC1	13.2 µM	–
–	–	O=C(CN[C@H]1CCN(S(=O)(=O)Cc2ccccc2)C1)N1CCN(Cc2ccc(Cl)cc2)CC1	9.2 µM	–
–	–	O=C(CN[C@H]1CCN(S(=O)(=O)Cc2ccccc2)C1)N1CCN(Cc2ccccc2Cl)CC1	9 µM	–
4.49%	12.1%	O=C(CN[C@H]1CCN(S(=O)(=O)Cc2ccccc2)C1)N1CCN(Cc2cccc(C(F)(F)F)c2)CC1	3.6 µM	inactive
–	–	Cc1ccc(CN2CCN(C(=O)CN[C@H]3CCN(S(=O)(=O)Cc4ccccc4)C3)CC2)cc1	8.2 µM	–
–	–	O=C(CN[C@H]1CCN(S(=O)(=O)Cc2ccccc2)C1)N1CCN(Cc2ccccc2)CC1	9.5 µM	–
–	–	O=C(CN[C@H]1CCN(S(=O)(=O)Cc2ccccc2)C1)N1CCN(Cc2ccccc2F)CC1	12.6 µM	–
–	–	O=C(CN[C@H]1CCN(S(=O)(=O)Cc2ccccc2)C1)N1CCN(Cc2c(Cl)cccc2Cl)CC1	28.4 µM	–
–	–	O=C(CN[C@H]1CCN(S(=O)(=O)Cc2ccccc2)C1)N1CCN(Cc2ccc(F)cc2)CC1	14.3 µM	–
–	98.1%	Oc1cccc(-c2nc(N3CCOCC3)c3oc4ncccc4c3n2)c1	–	–
1.39%	13.5%	Cc1cc(C)c(CN2CCN(C(=O)CN[C@H]3CCN(S(=O)(=O)Cc4ccccc4)C3)CC2)c(C)c1	3.3 µM	inactive
–	–	COc1cc(CN2CCN(C(=O)CN[C@H]3CCN(S(=O)(=O)Cc4ccccc4)C3)CC2)cc(OC)c1	33.8 µM	–

Structure (SMILES)	inhibition [2]	inhibition [3]	IC50 (K562 [1])	Activity (K562 [4])
CN[C@@H]1C[C@H]2O[C@@](C)([C@@H]1OC)n1c3ccccc3c3c4c(c5c6ccccc6n2c5c31)C(=O)NC4	90.2%	–	–	–
